# Test results taken from ChEMBL document CHEMBL4610035, “Synthesis and biological evaluation of novel 3-benzylcoumarin-imidazolium salts” (Bioorg Med Chem Lett, 2020).
# System: HL-60
# Assay: Antiproliferative activity against human HL60 cells assessed as growth inhibition incubated up to 4 days by MTS assay
# Type: functional, cell-based
# Conditions: HL-60, 96 h
# Outline: (§1)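 Five human tumour cell lines were assayed by MTS. IC50 is the compound concentration that cuts optical density of treated cells by 50% relative to untreated cells. Mean of three independent determinations.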
row,Compound,IC50 [µM]
1,O=c1oc2ccccc2cc1C(c1ccccc1)n1cnc2ccccc21 (stereo not given),> 20
2,COc1ccc(C(=O)C[n+]2c(C)n(C(c3ccccc3)c3cc4ccccc4oc3=O)c3ccccc32)cc1 (stereo not given),3.69
3,Cc1cc2c(cc1C)[n+](CC(=O)c1ccc(C(F)(F)F)cc1)cn2C(c1ccccc1)c1cc2ccccc2oc1=O (stereo not given),8.81
4,Cc1n(C(c2ccccc2)c2cc3ccccc3oc2=O)c2ccccc2[n+]1CC(=O)c1ccc(C(F)(F)F)cc1 (stereo not given),7.72
5,O=C(C[n+]1cn(C(c2ccccc2)c2cc3ccccc3oc2=O)c2ccccc21)c1ccc(C(F)(F)F)cc1 (stereo not given),4.49
6,O=C(C[n+]1cn(C(c2ccccc2)c2cc3ccccc3oc2=O)c2ccccc21)c1ccc2ccccc2c1 (stereo not given),4.13
7,Cc1nc2ccccc2n1C(c1ccccc1)c1cc2ccccc2oc1=O (stereo not given),> 20
8,Cc1cc2c(cc1C)[n+](CC(=O)c1ccccc1)cn2C(c1ccccc1)c1cc2ccccc2oc1=O (stereo not given),4.81

# Other lines, results leading:
row,IC50 [µM],Compound
1,> 20,O=C(C[n+]1ccn(C(c2ccccc2)c2cc3ccccc3oc2=O)c1)c1ccc(C(F)(F)F)cc1 (stereo not given)
2,7.13,COc1ccc(C(=O)C[n+]2cn(C(c3ccccc3)c3cc4ccccc4oc3=O)c3ccccc32)cc1 (stereo not given)
3,18.6,O=C(C[n+]1cn(C(c2ccccc2)c2cc3ccccc3oc2=O)c2ccccc21)c1ccccc1 (stereo not given)
4,8.34,Cc1n(C(c2ccccc2)c2cc3ccccc3oc2=O)c2ccccc2[n+]1CC(=O)c1ccc2ccccc2c1 (stereo not given)
5,5.28,O=C(C[n+]1ccn(C(c2ccccc2)c2cc3ccccc3oc2=O)c1)c1ccc(-c2ccccc2)cc1 (stereo not given)

# System: SMMC-7721
# Assay: Antiproliferative activity against human SMMC7721 cells assessed as growth inhibition incubated up to 4 days by MTS assay
# Type: functional, cell-based
# Conditions: SMMC-7721, 96 h
# Outline: as §1
row,Compound,IC50 [µM]
1,O=c1oc2ccccc2cc1C(c1ccccc1)n1cnc2ccccc21 (stereo not given),> 20
2,COc1ccc(C(=O)C[n+]2c(C)n(C(c3ccccc3)c3cc4ccccc4oc3=O)c3ccccc32)cc1 (stereo not given),6.92
3,Cc1cc2c(cc1C)[n+](CC(=O)c1ccc(C(F)(F)F)cc1)cn2C(c1ccccc1)c1cc2ccccc2oc1=O (stereo not given),9.5
4,Cc1n(C(c2ccccc2)c2cc3ccccc3oc2=O)c2ccccc2[n+]1CC(=O)c1ccc(C(F)(F)F)cc1 (stereo not given),> 20
5,O=C(C[n+]1cn(C(c2ccccc2)c2cc3ccccc3oc2=O)c2ccccc21)c1ccc(C(F)(F)F)cc1 (stereo not given),6.15
6,O=C(C[n+]1cn(C(c2ccccc2)c2cc3ccccc3oc2=O)c2ccccc21)c1ccc2ccccc2c1 (stereo not given),5.72
7,Cc1nc2ccccc2n1C(c1ccccc1)c1cc2ccccc2oc1=O (stereo not given),> 20
8,Cc1cc2c(cc1C)[n+](CC(=O)c1ccccc1)cn2C(c1ccccc1)c1cc2ccccc2oc1=O (stereo not given),7.17

# More lines, now with the values ahead:
row,IC50 [µM],Compound
1,> 20,O=C(C[n+]1ccn(C(c2ccccc2)c2cc3ccccc3oc2=O)c1)c1ccc(C(F)(F)F)cc1 (stereo not given)
2,8.84,COc1ccc(C(=O)C[n+]2cn(C(c3ccccc3)c3cc4ccccc4oc3=O)c3ccccc32)cc1 (stereo not given)
3,> 20,O=C(C[n+]1cn(C(c2ccccc2)c2cc3ccccc3oc2=O)c2ccccc21)c1ccccc1 (stereo not given)
4,11.4,Cc1n(C(c2ccccc2)c2cc3ccccc3oc2=O)c2ccccc2[n+]1CC(=O)c1ccc2ccccc2c1 (stereo not given)
5,> 20,O=C(C[n+]1ccn(C(c2ccccc2)c2cc3ccccc3oc2=O)c1)c1ccc(-c2ccccc2)cc1 (stereo not given)

# System: A549
# Assay: Antiproliferative activity against human A549 cells assessed as growth inhibition incubated up to 4 days by MTS assay
# Type: functional, cell-based
# Conditions: A549, 96 h
# Outline: as §1
row,Compound,IC50 [µM]
1,O=c1oc2ccccc2cc1C(c1ccccc1)n1cnc2ccccc21 (stereo not given),> 20
2,COc1ccc(C(=O)C[n+]2c(C)n(C(c3ccccc3)c3cc4ccccc4oc3=O)c3ccccc32)cc1 (stereo not given),8.56
3,Cc1cc2c(cc1C)[n+](CC(=O)c1ccc(C(F)(F)F)cc1)cn2C(c1ccccc1)c1cc2ccccc2oc1=O (stereo not given),11.7
4,Cc1n(C(c2ccccc2)c2cc3ccccc3oc2=O)c2ccccc2[n+]1CC(=O)c1ccc(C(F)(F)F)cc1 (stereo not given),> 20
5,O=C(C[n+]1cn(C(c2ccccc2)c2cc3ccccc3oc2=O)c2ccccc21)c1ccc(C(F)(F)F)cc1 (stereo not given),7.07
6,O=C(C[n+]1cn(C(c2ccccc2)c2cc3ccccc3oc2=O)c2ccccc21)c1ccc2ccccc2c1 (stereo not given),9.11
7,Cc1nc2ccccc2n1C(c1ccccc1)c1cc2ccccc2oc1=O (stereo not given),> 20
8,Cc1cc2c(cc1C)[n+](CC(=O)c1ccccc1)cn2C(c1ccccc1)c1cc2ccccc2oc1=O (stereo not given),12.4

# Second part, the compound after the results:
row,IC50 [µM],Compound
1,> 20,O=C(C[n+]1ccn(C(c2ccccc2)c2cc3ccccc3oc2=O)c1)c1ccc(C(F)(F)F)cc1 (stereo not given)
2,> 20,COc1ccc(C(=O)C[n+]2cn(C(c3ccccc3)c3cc4ccccc4oc3=O)c3ccccc32)cc1 (stereo not given)
3,> 20,O=C(C[n+]1cn(C(c2ccccc2)c2cc3ccccc3oc2=O)c2ccccc21)c1ccccc1 (stereo not given)
4,15.8,Cc1n(C(c2ccccc2)c2cc3ccccc3oc2=O)c2ccccc2[n+]1CC(=O)c1ccc2ccccc2c1 (stereo not given)
5,> 20,O=C(C[n+]1ccn(C(c2ccccc2)c2cc3ccccc3oc2=O)c1)c1ccc(-c2ccccc2)cc1 (stereo not given)

# System: MCF7
# Assay: Antiproliferative activity against human MCF7 cells assessed as growth inhibition incubated up to 4 days by MTS assay
# Type: functional, cell-based
# Conditions: MCF7, 96 h
# Outline: as §1
row,Compound,IC50 [µM]
1,O=c1oc2ccccc2cc1C(c1ccccc1)n1cnc2ccccc21 (stereo not given),> 20
2,COc1ccc(C(=O)C[n+]2c(C)n(C(c3ccccc3)c3cc4ccccc4oc3=O)c3ccccc32)cc1 (stereo not given),1.21
3,Cc1cc2c(cc1C)[n+](CC(=O)c1ccc(C(F)(F)F)cc1)cn2C(c1ccccc1)c1cc2ccccc2oc1=O (stereo not given),6.61
4,Cc1n(C(c2ccccc2)c2cc3ccccc3oc2=O)c2ccccc2[n+]1CC(=O)c1ccc(C(F)(F)F)cc1 (stereo not given),8.15
5,O=C(C[n+]1cn(C(c2ccccc2)c2cc3ccccc3oc2=O)c2ccccc21)c1ccc(C(F)(F)F)cc1 (stereo not given),1.29
6,O=C(C[n+]1cn(C(c2ccccc2)c2cc3ccccc3oc2=O)c2ccccc21)c1ccc2ccccc2c1 (stereo not given),1.28
7,Cc1nc2ccccc2n1C(c1ccccc1)c1cc2ccccc2oc1=O (stereo not given),> 20
8,Cc1cc2c(cc1C)[n+](CC(=O)c1ccccc1)cn2C(c1ccccc1)c1cc2ccccc2oc1=O (stereo not given),4.17

# More lines, now with the values ahead:
row,IC50 [µM],Compound
1,> 20,O=C(C[n+]1ccn(C(c2ccccc2)c2cc3ccccc3oc2=O)c1)c1ccc(C(F)(F)F)cc1 (stereo not given)
2,1.74,COc1ccc(C(=O)C[n+]2cn(C(c3ccccc3)c3cc4ccccc4oc3=O)c3ccccc32)cc1 (stereo not given)
3,5.1,O=C(C[n+]1cn(C(c2ccccc2)c2cc3ccccc3oc2=O)c2ccccc21)c1ccccc1 (stereo not given)
4,2.81,Cc1n(C(c2ccccc2)c2cc3ccccc3oc2=O)c2ccccc2[n+]1CC(=O)c1ccc2ccccc2c1 (stereo not given)
5,12.7,O=C(C[n+]1ccn(C(c2ccccc2)c2cc3ccccc3oc2=O)c1)c1ccc(-c2ccccc2)cc1 (stereo not given)

# System: SW480
# Assay: Antiproliferative activity against human SW480 cells assessed as growth inhibition incubated up to 4 days by MTS assay
# Type: functional, cell-based
# Conditions: SW480, 96 h
# Outline: as §1
row,Compound,IC50 [µM]
1,O=c1oc2ccccc2cc1C(c1ccccc1)n1cnc2ccccc21 (stereo not given),> 20
2,COc1ccc(C(=O)C[n+]2c(C)n(C(c3ccccc3)c3cc4ccccc4oc3=O)c3ccccc32)cc1 (stereo not given),3.43
3,Cc1cc2c(cc1C)[n+](CC(=O)c1ccc(C(F)(F)F)cc1)cn2C(c1ccccc1)c1cc2ccccc2oc1=O (stereo not given),8.19
4,Cc1n(C(c2ccccc2)c2cc3ccccc3oc2=O)c2ccccc2[n+]1CC(=O)c1ccc(C(F)(F)F)cc1 (stereo not given),9.13
5,O=C(C[n+]1cn(C(c2ccccc2)c2cc3ccccc3oc2=O)c2ccccc21)c1ccc(C(F)(F)F)cc1 (stereo not given),1.55
6,O=C(C[n+]1cn(C(c2ccccc2)c2cc3ccccc3oc2=O)c2ccccc21)c1ccc2ccccc2c1 (stereo not given),1.48
7,Cc1nc2ccccc2n1C(c1ccccc1)c1cc2ccccc2oc1=O (stereo not given),> 20
8,Cc1cc2c(cc1C)[n+](CC(=O)c1ccccc1)cn2C(c1ccccc1)c1cc2ccccc2oc1=O (stereo not given),1.24

# Other lines, results leading:
row,IC50 [µM],Compound
1,> 20,O=C(C[n+]1ccn(C(c2ccccc2)c2cc3ccccc3oc2=O)c1)c1ccc(C(F)(F)F)cc1 (stereo not given)
2,4.82,COc1ccc(C(=O)C[n+]2cn(C(c3ccccc3)c3cc4ccccc4oc3=O)c3ccccc32)cc1 (stereo not given)
3,6.36,O=C(C[n+]1cn(C(c2ccccc2)c2cc3ccccc3oc2=O)c2ccccc21)c1ccccc1 (stereo not given)
4,6.02,Cc1n(C(c2ccccc2)c2cc3ccccc3oc2=O)c2ccccc2[n+]1CC(=O)c1ccc2ccccc2c1 (stereo not given)
5,> 20,O=C(C[n+]1ccn(C(c2ccccc2)c2cc3ccccc3oc2=O)c1)c1ccc(-c2ccccc2)cc1 (stereo not given)
